Source: publication PMC10445456 (Virus Research, 2023)

Columns and labels:
[1] = target: T1, vCDK/pUL97 (Human cytomegalovirus, UniProt P16788); assay: qSox-IVKA of immunoprecipitated pUL97-Flag; assay type: biochemical, HCMV
T1 sequence (P16788 1-707): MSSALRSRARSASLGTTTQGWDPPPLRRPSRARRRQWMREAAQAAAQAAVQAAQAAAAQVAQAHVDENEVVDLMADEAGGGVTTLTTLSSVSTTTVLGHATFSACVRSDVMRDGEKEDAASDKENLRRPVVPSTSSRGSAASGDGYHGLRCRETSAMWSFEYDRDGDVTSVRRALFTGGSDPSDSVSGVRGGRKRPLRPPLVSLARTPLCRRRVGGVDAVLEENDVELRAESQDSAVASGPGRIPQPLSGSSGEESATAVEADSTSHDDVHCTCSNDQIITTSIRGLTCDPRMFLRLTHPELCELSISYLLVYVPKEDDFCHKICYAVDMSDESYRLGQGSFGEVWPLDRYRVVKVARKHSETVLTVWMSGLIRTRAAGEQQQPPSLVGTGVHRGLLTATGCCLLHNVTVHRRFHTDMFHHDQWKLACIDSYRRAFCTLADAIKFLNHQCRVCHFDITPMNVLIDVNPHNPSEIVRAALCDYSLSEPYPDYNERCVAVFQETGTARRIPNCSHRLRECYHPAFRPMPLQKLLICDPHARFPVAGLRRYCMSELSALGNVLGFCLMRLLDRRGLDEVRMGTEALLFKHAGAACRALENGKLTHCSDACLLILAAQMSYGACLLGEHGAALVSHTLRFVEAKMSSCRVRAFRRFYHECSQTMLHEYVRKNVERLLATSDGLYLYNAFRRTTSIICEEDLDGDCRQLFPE

[2] = target: human CDK7 (Homo sapiens, UniProt P50613); assay: qSox-IVKA of immunoprecipitated CDK7; assay type: biochemical
[3] = target: pUL97-Flag/CDK7 (Homo sapiens, UniProt P50613); assay: qSox-IVKA of coimmunoprecipitated pUL97-Flag/CDK7, pUL97-specific sensor peptide; assay type: biochemical, HCMV / human; conditions: 0.01 µM LDC4297
[4] = tested on: HCMV-infected TEV-1 cells (cyclin H mRNA); assay: cyclin H mRNA levels by one-step RT-qPCR in HCMV Merlin-infected TEV-1 cells; assay type: cell-based, human; conditions: 1 µM MBV, HCMV Merlin MOI 0.5
[5] = tested on: HCMV-infected HFFs (cyclin H mRNA); assay: cyclin H mRNA levels by one-step RT-qPCR in HCMV Merlin-infected HFFs; assay type: cell-based, human; conditions: 1 µM MBV, HCMV Merlin MOI 0.5, 7 d p.i.
[6] = target: T2, CDK7 + pUL97-Flag (Human cytomegalovirus, UniProt P16788); assay: qSox-IVKA of CDK7 + pUL97-Flag samples, CDK7-specific sensor peptide; assay type: biochemical, human / HCMV; conditions: 0.35 µM MBV
T2 sequence (P16788 1-707): T1 sequence (P16788 1-707)
Outline: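 293T cells were transfected with pUL97-Flag or empty vector. At 2 d p.t., CDK7 and/or pUL97-Flag were immunoprecipitated, with a mouse Fc pseudo-IP as control. Eluate in HEPES pH 7.5 enzyme buffer was added to a reaction mix (final 1.0 mM ATP, 10 mM MgCl2, 15 µM CDK7 Sox sensor peptide AQT0459). Fluorescence (Ex355/Em480) was read kinetically at 30°C for about 80 min, in triplicate. Fc/empty-vector background was subtracted and Wb normalization factors applied. Combined-IP activity was related to CDK7 single IP, or pUL97-only activity was subtracted. 0.35 µM test compound or DMSO was added to combined samples. Data are from one representative biological replicate.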

[7] = tested on: CDK7 pSer164 and pThr170; assay: Wb of CDK7 T-loop phosphorylation in HCMV AD169-infected HFFs; assay type: cell-based, human; conditions: 0.35 µM MBV from 24 h p.i., harvested 3 d p.i., HCMV AD169 MOI 0.5
Outline: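 HFFs in T75 flasks were infected 1 d after seeding with HCMV AD169, UL97 K355Δ kinase-dead mutant (MOI 0.5) or mock; inoculum was replaced after 90 min at 37°C. AD169-infected cells received 0.35 µM test compound or DMSO at 24 h p.i. Cells were harvested 3 d p.i. for SDS-PAGE/Wb with phosphosite-specific antibodies against CDK7 pSer164 and pThr170.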

human CDK7, sequence (P50613 whole entry): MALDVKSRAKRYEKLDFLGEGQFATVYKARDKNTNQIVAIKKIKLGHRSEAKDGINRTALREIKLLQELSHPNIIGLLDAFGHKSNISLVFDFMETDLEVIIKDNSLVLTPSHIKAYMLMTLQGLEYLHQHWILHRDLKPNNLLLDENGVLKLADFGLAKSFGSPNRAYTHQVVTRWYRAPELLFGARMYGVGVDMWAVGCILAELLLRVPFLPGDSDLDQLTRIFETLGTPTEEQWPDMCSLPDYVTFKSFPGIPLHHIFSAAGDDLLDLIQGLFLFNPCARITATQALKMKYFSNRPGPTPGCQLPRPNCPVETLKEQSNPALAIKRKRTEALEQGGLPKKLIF
human CDK7, sequence (P51946 whole entry partner): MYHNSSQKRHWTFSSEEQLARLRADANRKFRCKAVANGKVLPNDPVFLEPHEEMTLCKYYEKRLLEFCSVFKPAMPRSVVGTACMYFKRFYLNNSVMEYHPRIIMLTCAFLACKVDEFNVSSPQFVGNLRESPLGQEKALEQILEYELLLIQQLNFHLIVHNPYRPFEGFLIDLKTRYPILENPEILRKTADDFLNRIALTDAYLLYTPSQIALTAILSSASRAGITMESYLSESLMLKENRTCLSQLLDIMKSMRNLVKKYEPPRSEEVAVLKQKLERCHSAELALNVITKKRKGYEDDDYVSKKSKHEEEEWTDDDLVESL
human CDK7, sequence (P51948 whole entry partner): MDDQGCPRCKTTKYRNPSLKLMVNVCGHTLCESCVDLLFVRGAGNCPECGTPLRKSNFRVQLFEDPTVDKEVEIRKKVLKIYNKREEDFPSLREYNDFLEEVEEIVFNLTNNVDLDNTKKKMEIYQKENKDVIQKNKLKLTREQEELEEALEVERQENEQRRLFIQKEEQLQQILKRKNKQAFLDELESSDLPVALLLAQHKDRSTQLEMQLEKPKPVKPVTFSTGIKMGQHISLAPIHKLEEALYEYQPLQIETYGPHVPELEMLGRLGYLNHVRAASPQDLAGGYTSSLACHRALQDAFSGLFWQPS
pUL97-Flag/CDK7, sequence (P50613 whole entry): as the sequence (P50613 whole entry) above
pUL97-Flag/CDK7, sequence (P51946 whole entry partner): as the sequence (P51946 whole entry partner) above
pUL97-Flag/CDK7, sequence (P51948 whole entry partner): as the sequence (P51948 whole entry partner) above

In the case of `CC(C)c1cnn2c(NCc3ccccc3-n3cccn3)nc(OC3CCCNC3)nc12` (stereo not shown) [LDC4297], the “inhibitory effect on pUL97 activity” value ([1]; 5 µM LDC4297) is reported as “did not affect pUL97 kinase activity”, the “effect on CDK7 activity” value ([2]; applied concentration of LDC4297 in the IVKA (5 µM)) is reported as “completely blocked CDK7 activity” and the “change in pUL97 activity upon inhibition of CDK7” value [3] is reported as “no change in pUL97 activity”.
With `CC(C)Nc1nc2cc(Cl)c(Cl)cc2n1[C@H]1O[C@@H](CO)[C@H](O)[C@@H]1O` [MBV, maribavir] the “reduction of the HCMV-induced increase of cyclin H mRNA levels” value [4] was 68%, the “reduction of the HCMV-induced increase of cyclin H mRNA levels” value [5] was 28% and the “pUL97 kinase activity reduced to” value ([1]; 0.35 µM) was 50%. The “effect on CDK7 activity” value ([2]; 0.35 µM MBV) was “not inhibited”, the “pUL97-mediated increased CDK7 kinase activity (trans-stimulation)” value [6] was “abolished” and the “CDK7 phosphomarkers pSer164 and pThr170” value [7] was “modest increase”.
“recombinant cyclin H: recombinant human cyclin H, full-length, GST-tag, expressed in insect cells (ABIN6699744)” was tested, and the “increase of in vitro kinase activity of pUL97” value ([1]; exogenous addition of 100 nM recombinant cyclin H) was 31.5%.
